Data published in ChEMBL document CHEMBL1212853, “New chloro,fluorobenzylindole derivatives as integrase strand-transfer inhibitors (INSTIs) and their mode of action” (Bioorg Med Chem, 2010).

Key:
[1] = test system: Human immunodeficiency virus 1; experiment: Antiviral activity against HIV1 infected in human MT4 cells assessed as inhibition of virus-induced cytopathic effect; format: functional, organism-based; details: Human immunodeficiency virus 1, MT4
In short: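 MT-4/MTT assay: MT-4 cells were infected with 100–300 CCID50 of an HIV-1 IIIB stock, titrated on MT-4 cells, in the presence of fivefold serial compound dilutions. Cell protection from virus-induced cytopathic effect was read spectrophotometrically as MTT reduction to formazan by viable cells. EC50 is the concentration giving 50% protection. Averages ± SD.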

MT4 = experiment: Cytotoxicity against human MT4 cells by MTT assay; format: cell-based
In short: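 Run in parallel with the antiviral MT-4/MTT assay, using fivefold serial compound dilutions. Viability was read spectrophotometrically as MTT reduction to formazan by mitochondrial dehydrogenase. CC50 is the concentration reducing MT-4 viability by 50%. Averages ± SD.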

[2] = Selectivity index, ratio of CC50 for human MT4 cells to EC50 for HIV1 cells; format: toxicity, cell-based; details: read-out: Selectivity Index
In short: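 MT-4/MTT assay in human MT-4 lymphocytes. Cells were infected with 100–300 CCID50 of HIV-1 strain IIIB, titrated on MT-4 cells, in the presence of fivefold serial compound dilutions. Viability was read spectrophotometrically as MTT reduced to formazan. EC50 is 50% protection against virus-induced cytopathic effect; CC50 was determined in parallel. SI is calculated as CC50/EC50.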

[3] = molecular target: T1, Human immunodeficiency virus type 1 integrase (Human immunodeficiency virus 1, UniProt Q7ZJM1)
T1 sequence (Q7ZJM1 whole entry): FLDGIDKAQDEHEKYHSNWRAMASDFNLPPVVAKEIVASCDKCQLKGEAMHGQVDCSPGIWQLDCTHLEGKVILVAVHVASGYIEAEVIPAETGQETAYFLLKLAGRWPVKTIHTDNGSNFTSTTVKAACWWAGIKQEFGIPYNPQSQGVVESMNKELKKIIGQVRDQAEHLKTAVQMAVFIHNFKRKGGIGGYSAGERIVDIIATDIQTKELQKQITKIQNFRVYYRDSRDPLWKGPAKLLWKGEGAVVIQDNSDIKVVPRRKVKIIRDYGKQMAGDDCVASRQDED

[4] = molecular target: T1, Human immunodeficiency virus type 1 integrase; remark: listed apart in the source

| SMILES | EC50 [1] [µM] | EC50 (MT4) [µM] | selectivity ratio [2] | IC50 [3] [µM] | IC50 [4] [µM] |
| --- | --- | --- | --- | --- | --- |
| CCOC(=O)/C(O)=C/C(=O)c1cn(Cc2ccc(Cl)c(F)c2)c2cccc(OC)c12 | > 63.7 | 63.7 | < 1 | 5.05 | 20.4 |
| CCOC(=O)/C(O)=C/C(=O)c1cn(Cc2ccc(F)c(Cl)c2)c2cccc(OC)c12 | 1.87 | 49.3 | 26 | 0.36 | 0.07 |
| CCOC(=O)/C(O)=C/C(=O)c1cn(Cc2ccc(Cl)cc2)c2cccc(OC)c12 | 41.3 | 41.3 | 1 | 5.78 | 8.26 |
| COc1cccc2c1c(C(=O)/C=C(\O)C(=O)O)cn2Cc1ccc(Cl)c(F)c1 | > 23.3 | 23.3 | < 1 | 3.33 | 4.58 |
| CCOC(=O)/C(O)=C/C(=O)c1cn(Cc2cccc(Cl)c2F)c2cccc(OC)c12 | 2.31 | 46.9 | 20 | 1.37 | 0.74 |
| CCOC(=O)/C(O)=C/C(=O)c1cn(Cc2cc(F)ccc2Cl)c2cccc(OC)c12 | 16.4 | 39.6 | 3 | 2.7 | 2.94 |
| COc1cccc2c1c(C(=O)/C=C(\O)C(=O)O)cn2Cc1ccccc1Cl | 0.42 | 27 | 64 | 0.71 | 0.52 |
| COc1cccc2c1c(C(=O)/C=C(\O)C(=O)O)cn2Cc1ccc(F)c(Cl)c1 | 0.43 | 31.7 | 74 | 0.04 | 0.12 |
| COc1cccc2c1c(C(=O)/C=C(\O)C(=O)O)cn2Cc1ccc(F)cc1 | – | 41.1 | 70 | – | – |
| CCOC(=O)/C(O)=C/C(=O)c1cn(Cc2ccccc2Cl)c2cccc(OC)c12 | 2.51 | 34.5 | 14 | 13.1 | 0.73 |
| COc1cccc2c1c(C(=O)/C=C(\O)C(=O)O)cn2Cc1ccc(Cl)cc1F | > 22.5 | 23 | < 1 | 2.53 | 5.52 |
| COc1cccc2c1c(C(=O)/C=C(\O)C(=O)O)cn2Cc1ccc(F)cc1Cl | 4.3 | 47.2 | 11 | 0.54 | 0.06 |
| CCOC(=O)/C(O)=C/C(=O)c1cn(Cc2c(F)cccc2Cl)c2cccc(OC)c12 | 4.66 | 25.4 | 5 | 2.86 | 1.2 |
| COc1cccc2c1c(C(=O)/C=C(\O)C(=O)O)cn2Cc1cccc(F)c1Cl | 0.36 | 6.5 | 18 | 5.24 | 12.7 |
| CCOC(=O)/C(O)=C/C(=O)c1cn(Cc2cc(Cl)ccc2F)c2cccc(OC)c12 | 18.1 | 18.1 | 1 | 1.61 | 0.89 |
| CCOC(=O)/C(O)=C/C(=O)c1cn(Cc2cc(F)cc(Cl)c2)c2cccc(OC)c12 | 4.27 | 58.2 | 14 | 1.3 | 3.17 |
| COc1cccc2c1c(C(=O)/C=C(\O)C(=O)O)cn2Cc1cc(F)ccc1Cl | 3.3 | 26.3 | 8 | 0.42 | 0.27 |
| COc1cccc2c1c(C(=O)/C=C(\O)C(=O)O)cn2Cc1cccc(Cl)c1F | 0.43 | 15 | 35 | 0.74 | 0.03 |
| COc1cccc2c1c(C(=O)/C=C(\O)C(=O)O)cn2Cc1cccc(Cl)c1 | 0.64 | 30.2 | 47 | 0.13 | 0.03 |
| COc1cccc2c1c(C(=O)/C=C(\O)C(=O)O)cn2Cc1cc(F)cc(Cl)c1 | 0.52 | 32.1 | 62 | 0.24 | 0.25 |
| CCOC(=O)/C(O)=C/C(=O)c1cn(Cc2cccc(F)c2Cl)c2cccc(OC)c12 | 2.52 | 18.5 | 7 | 1.39 | 9.2 |
| CCOC(=O)/C(O)=C/C(=O)c1cn(Cc2ccc(F)cc2Cl)c2cccc(OC)c12 | 4.06 | 51.4 | 13 | 1.74 | 2.56 |
| COc1cccc2c1c(C(=O)/C=C(\O)C(=O)O)cn2Cc1ccc(Cl)cc1 | 20.6 | 33.5 | 2 | 1.02 | 0.59 |
| Cc1nnc(C(=O)NC(C)(C)c2nc(C(=O)NCc3ccc(F)cc3)c(O)c(=O)n2C)o1 | – | > 18 | – | – | – |
| CCOC(=O)/C(O)=C/C(=O)c1cn(Cc2ccc(Cl)cc2F)c2cccc(OC)c12 | > 17 | 17 | < 1 | 1.15 | 3.32 |
| COc1cc2c(cc1Cc1cccc(Cl)c1F)c(=O)c(C(=O)O)cn2[C@H](CO)C(C)C | – | 2.12 | – | – | – |
| COc1cccc2c1c(C(=O)/C=C(\O)C(=O)O)cn2Cc1c(F)cccc1Cl | 0.56 | 62 | 111 | 0.53 | 0.13 |
| CCOC(=O)/C(O)=C/C(=O)c1cn(Cc2cccc(Cl)c2)c2cccc(OC)c12 | 3.25 | 52.9 | 17 | 4.78 | 2.89 |
| COc1cccc2c1c(C(=O)/C=C(\O)C(=O)O)cn2Cc1cc(Cl)ccc1F | 4.17 | 10.8 | 3 | 0.32 | 0.09 |
